Rows were chosen to be rich in hits. Some 2.8% of all compounds tested hit in one or more screens of this group.
JMJD2C inh – human JMJD2C demethylase inhibition | Q9H3R0 | GST-JMJD2C(1-420) H3K9me3 demethylation, DELFIA europium | inhibition, % at 2.35 µM | actives 0.069% (n = 330,000) | AID 2099;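 active = more than half of a compound's replicate wells show inhibition beyond 50%, single wells judged on their own value; inconclusive = some, but no more than half, of replicates pass 50% inhibition; inactive = no replicate passes 50% inhibition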;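 note: signal counts dimethyl H3K9 product captured on neutravidin plate; 0% = median of DMSO wells and 100% = 0.3 times that DMSO median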
Rtt109 Vps75 – blocks Candida albicans Rtt109/Vps75 acetyltransferase activity; Q5AAJ8; purified Rtt109/Vps75, ThioGlo CoA-SH fluorescence, 4 h; inhibition, % at 34.9 µM; actives 0.16% (n = 330,000); AID 540336;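 active = inhibition of at least 50% in every replicate; inconclusive = best replicate reaches 50% inhibition but some replicates fall short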
Target sequence (Q5AAJ8 whole entry, looked up): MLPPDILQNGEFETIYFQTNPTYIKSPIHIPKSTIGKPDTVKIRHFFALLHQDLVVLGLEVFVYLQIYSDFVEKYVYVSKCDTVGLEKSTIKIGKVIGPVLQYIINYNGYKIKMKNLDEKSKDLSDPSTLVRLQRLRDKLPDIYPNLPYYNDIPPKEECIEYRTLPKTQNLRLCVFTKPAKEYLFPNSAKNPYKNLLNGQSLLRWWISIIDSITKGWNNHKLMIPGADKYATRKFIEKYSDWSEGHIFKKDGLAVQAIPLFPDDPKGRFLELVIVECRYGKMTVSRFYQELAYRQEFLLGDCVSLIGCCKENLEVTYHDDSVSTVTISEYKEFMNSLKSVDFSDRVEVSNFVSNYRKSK
T cell HTS – T cell immune modulation candidate; 2C CD8+ T cell-vesicle binding, flow cytometry; hits give low values; response (vesicle binding), % at 7 µM; actives 0.068% (n = 330,000); AID 2052;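 active = response, share of CD8 T cells binding vesicles, and their 90th percentile fluorescence all below set limits, cut at about 80% in these data, passing the limit was not always enough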;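 note: values below 100% mean blocked vesicle binding to the CD8+ T cells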
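Benchmarks: naked versus QL9-loaded vesicles / Assay system: purified 2C TCR transgenic mouse naive CD8+ T cells / Technique: high-throughput flow cytometry with anti-B7-1 and anti-CD8 staining / Timing: Cell–vesicle co-incubation 1.5 h at 37 °C, staining 20 min on ice / Read-out: percent CD8+ FL2 mean versus row control / Probe or stimulus: QL9-loaded Drosophila micro-vesicles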
NR3A LBD binder – NR3A (human) ligand-binding domain modulation | NR3A LBD differential scanning fluorimetry, Tm shift; 0% = protein alone, 100% = glycine-bound protein | Tm shift relative to glycine control, % at 25 µM | actives 2.5% (n = 340,000);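 active = melting temperature shift of at least 10% of the positive control shift, at one fixed dose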
An asterisk follows results filed as active; i = inactive; u = inconclusive; x = no result given.

SMILES	JMJD2C inh	Rtt109 Vps75	T cell HTS	NR3A LBD binder
CCCc1nc2ccccc2c(C(=O)OCC(=O)Nc2cccc(S(=O)(=O)N3CCOCC3)c2)c1CC	-1	5	252	8
O=C(CC1C(=O)NCCN1C(=O)Nc1ccc(C(F)(F)F)cc1)Nc1ccc(F)cc1 (stereo not given)	-13	2	539	14*
C/C(=N\NC(=O)CCC(=O)O)c1c(-c2ccccc2)c2cc(Br)ccc2[nH]c1=O	4	2	394	-1
Cc1ccc(CNC(=O)CNC(=O)c2ccco2)cc1	3	7	306	-1
CC(=O)Nc1ccc(CN2CCC(n3nccc3NC(=O)CCc3ccccc3)CC2)cc1	-15	2	392	2
CCC(C)c1ccc(NC(=O)Nc2cnccn2)cc1 (stereo not given)	3	-4	204	-1
O=C(NC1CCCCC1)C1CCCN1C(=O)Nc1ccccc1 (stereo not given)	-4	-11	149	1
Cc1cccc(-c2cccc(NC(=O)C3CCCN(Cc4cccnc4)C3)c2)c1 (stereo not given)	-5	7	413	0
C/C(=N\Nc1nc2ccccc2[nH]1)c1ccc(Cl)s1	-4	13	349	16*
Oc1ccc(/C=C/c2ccc3cccc(O)c3n2)cc1Br	-7	-11	i	30*
O=C(NN=C1CCCCCC1)c1ccc(Cl)s1	1	-7	451	-1
CC(=O)N1CCN(CC(=O)Nc2cccc(S(=O)(=O)N3CCCCC3)c2)CC1	-3	-13	527	2
O=C(CN1CCN(S(=O)(=O)c2ccc(F)cc2)CC1)Nc1ccc(Cl)cn1	11	-5	149	1
CC(C)c1ccc(/C=C/C(=O)Nc2nc3ccc([N+](=O)[O-])cc3s2)cc1	1	4	285	8
O=c1c2cc(Br)ccc2[nH]c(=S)n1Cc1ccccc1	2	1	199	11*
CCCOC(=O)c1ccc(Oc2cn[nH]c2-c2ccc(OCC)cc2O)cc1	6	u	78	16*
CCC1CCc2c(sc(NC(=O)c3ccco3)c2C(N)=O)C1 (stereo not given)	5	-1	406	715*
Cc1cccc(NC(=O)c2nc[nH]c2C(=O)NCCCCNC(=O)c2[nH]cnc2C(=O)Nc2cccc(C)c2)c1	-4	-8	474	13*
Cn1c(CCCOc2ccc(Cl)cc2Cl)nnc1SCC(=O)Nc1ccc(F)c(Cl)c1	-5	-8	326	24*
CC(C)N1CCN(S(=O)(=O)c2ccccc2)c2ccccc21	x	-2	x	-1
O=[N+]([O-])c1ccc2nc(NN=Cc3ccc(O)cc3)sc2c1	x	-1	x	23*
O=C(CSc1nc2[nH]ncc2c(=O)[nH]1)Nc1ccc(Cl)cc1	-9	-4	250	25*
COc1ccc2c(c1O)-c1ccccc1CCN(C)C2	-10	-1	209	-2
CC(C)Cn1c(CCC(N)=O)nnc1SC(C)C(=O)Nc1ccc2c(c1)OCO2 (stereo not given)	8	-3	199	0
COc1ccc(NC(=O)Nc2cc(C)ccc2F)cc1	-2	-2	387	-2
SMILES	JMJD2C inh	Rtt109 Vps75	T cell HTS	NR3A LBD binder
C/C(=N\Nc1nc(N)cc(Cl)n1)c1ccc(Cl)c(Cl)c1	1	-3	464	18*
Cc1c(C(=O)OCC(=O)NCc2ccco2)oc2ccccc12	6	8	65*	-1
O=C(Nc1ncc(S(=O)(=O)c2ccc([N+](=O)[O-])cc2)s1)c1ccc2ccccc2c1	18	-5	276	22*
Nc1nonc1-n1nnc(C(=O)N/N=C/c2ccncc2)c1CSc1ccccc1	1	5	113	11*
O=C(COC(=O)Cn1cnc2ccccc21)Nc1ccc(F)c(F)c1	6	4	196	-10
N#C/C(=N\Nc1ccc(S(=O)(=O)N2CCCCCC2)cc1)C(N)=S	-9	2	281	7
COc1ccc(N2CCN(C(=O)CNC(=O)Cc3ccccc3)CC2)cc1	5	53*	146	-1
O=C(CN1CCCC1)Nc1c(Cl)cccc1Cl	-10	2	221	-1
COc1cc(/C=C2\SC(=S)N(Nc3ccccc3)C2=O)ccc1O	13	9	368	11*
c1ccc(-n2cnnc2SCc2cn3ccsc3n2)cc1	1	-6	281	3
CC(=O)c1cccc(NC(=O)c2cc(Cl)sc2Cl)c1	-8	5	218	5
CN(C)c1ccc(S(=O)(=O)NCC(=O)NCCC2=CCCCC2)cc1[N+](=O)[O-]	6	-8	346	3
Cc1cc(Cl)c(S(=O)(=O)N2CCN(c3ccccn3)CC2)cc1OCC(=O)NC1CCCCC1	2	2	249	0
COc1ccc(-n2c(SCC(=O)N(C)C3CCS(=O)(=O)C3)nc3ccc(O)cc3c2=O)cc1OC (stereo not given)	-7	-3	284	14*
CCN(CC)CCN1C(=O)C(O)=C(C(C)=O)C1c1ccc(OC)c(OC)c1 (stereo not given)	0	1	356	11*
Cc1cc(C)c2c(=O)n(CC(=O)NCCCN3CCOCC3)sc2n1	2	-1	263	19*
Cc1cc(C)c2[nH]c(=O)c(CN(CC3CCCO3)C(=S)NCc3ccco3)cc2c1 (stereo not given)	-7	3	225	2
CC(=O)C[C@@H](O)CC(=O)[C@@H]1OC(=O)CCCCCCc2ccccc21	x	-16	464	0
Cc1ccc(C2CN(CCC(N)=O)C(=O)CO2)cc1 (stereo not given)	9	-4	943	0
COc1ccc(NC(=O)c2ccco2)cc1S(=O)(=O)N1CCCCC1	7	-4	321	-3
CCCN(CC(=O)Nc1ccccc1Br)CC(=O)Nc1ccc(F)c(F)c1F	17	5	278	-10
COC(=O)c1ccccc1CSc1nsc(/C=C/N(C)C)c1C#N	-12	0	316	16*
Cc1cc(Cl)ccc1OCC(=O)OCC(=O)NCCNC(=O)COC(=O)COc1ccc(Cl)cc1C	x	0	x	12*
CC(C)C(=O)Nc1cccc(C(=O)Nc2ccc(S(=O)(=O)N3CCOCC3)cc2)c1	11	-5	192	1
COCc1ccc(CN2CCC(n3nccc3NC(=O)C(OC)c3ccccc3)CC2)o1 (stereo not given)	-1	59*	245	-2
O=C1C=C(c2ccc(Cl)nc2)C[C@@H](c2ccc3c(c2)OCO3)C1	0	8	386	-2
S=C(Nc1ccccc1)Nc1cccc(Br)c1	3	-11	201	16*
COc1ccc(CCNC(=O)c2cc(-c3cc(C)ccc3O)n[nH]2)cc1OC	-19	0	325	-7
O=C(Nc1cccnc1)Nc1ccc(F)c(Cl)c1	1	-1	647	25*
CC(C)(C)OC(=O)N1CCC[C@H]1C(=O)OCC(=O)Nc1cc(S(C)(=O)=O)ccc1Cl	2	3	314	2
